Published values of several laboratories.
Protocols differ between the studies behind these lines.
Target: Serine/threonine-protein kinase LATS2 (LATS2, Homo sapiens, UniProt Q9NRM7)
Sequence (Q9NRM7 1-1088, as in one of the studies): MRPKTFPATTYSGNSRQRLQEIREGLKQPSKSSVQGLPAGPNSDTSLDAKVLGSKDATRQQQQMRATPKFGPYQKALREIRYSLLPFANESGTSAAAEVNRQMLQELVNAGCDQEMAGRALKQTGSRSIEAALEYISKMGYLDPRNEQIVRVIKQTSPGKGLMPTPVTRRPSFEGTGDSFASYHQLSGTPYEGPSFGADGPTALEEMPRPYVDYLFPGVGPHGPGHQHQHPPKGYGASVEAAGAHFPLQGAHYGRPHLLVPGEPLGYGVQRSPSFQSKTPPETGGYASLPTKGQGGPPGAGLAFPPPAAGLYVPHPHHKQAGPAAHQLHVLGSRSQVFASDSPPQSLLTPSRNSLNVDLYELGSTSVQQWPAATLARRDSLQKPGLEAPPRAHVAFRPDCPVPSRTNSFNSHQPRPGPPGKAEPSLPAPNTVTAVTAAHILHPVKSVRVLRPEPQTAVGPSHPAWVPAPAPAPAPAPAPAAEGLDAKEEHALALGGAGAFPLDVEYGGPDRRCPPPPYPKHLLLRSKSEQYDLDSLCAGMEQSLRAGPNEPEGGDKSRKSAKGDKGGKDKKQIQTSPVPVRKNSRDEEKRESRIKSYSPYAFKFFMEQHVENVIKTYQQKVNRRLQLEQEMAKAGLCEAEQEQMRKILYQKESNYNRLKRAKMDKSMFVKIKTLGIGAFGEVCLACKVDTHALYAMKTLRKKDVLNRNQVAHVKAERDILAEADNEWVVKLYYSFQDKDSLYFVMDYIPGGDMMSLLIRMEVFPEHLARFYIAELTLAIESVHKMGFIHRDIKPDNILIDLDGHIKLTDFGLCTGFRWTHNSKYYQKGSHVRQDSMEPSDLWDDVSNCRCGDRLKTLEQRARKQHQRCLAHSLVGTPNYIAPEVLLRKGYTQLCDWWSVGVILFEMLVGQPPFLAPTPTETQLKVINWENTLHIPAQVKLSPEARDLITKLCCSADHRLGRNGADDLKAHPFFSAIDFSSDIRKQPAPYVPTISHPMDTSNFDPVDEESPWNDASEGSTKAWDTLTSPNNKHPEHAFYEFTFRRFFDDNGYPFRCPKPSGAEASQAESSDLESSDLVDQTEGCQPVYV

SMILES | observed | mode | technique | cells | concentration | quantity | result
Cn1cnc(Br)c1C1=CN(c2ncnc3[nH]cnc23)CCS1 | enzyme activity | inhibitor | radiometric |  | 50 nM | inhibition | 29.1%
CCN1CCN(Cc2ccc(NC(=O)c3ccc(C)c(/C=C/c4cnc5[nH]ccc5c4OC)c3)cc2C(F)(F)F)CC1 | target engagement in cells | inhibitor | chemoproteomics | A-375 | 5 µM | inhibition | -21.8%
O=C(NCc1ncc(C(F)(F)F)cc1Cl)c1ccc2c(c1)C1(CCS(=O)(=O)CC1)[C@H](C1CC1)N2S(=O)(=O)c1ccc(F)cc1 | cell-free assay |  | competition with immobilised ligand |  | 1 µM | remaining binding | 100%
CC(C)(O)[C@H]1CC[C@H](Nc2ccc3ncc(-c4cccc(C(F)(F)F)c4)n3n2)CC1 | enzyme activity | inhibitor |  |  | 1 µM | remaining activity | 61.4%
Cn1cncc1C1=CN(c2ncnc3[nH]cnc23)CCS1 | enzyme activity | inhibitor | radiometric |  | 50 nM | inhibition | 34.2%
Cc1ccc(C(=O)Nc2ccc(CN3CCN(C)CC3)c(C(F)(F)F)c2)cc1C#Cc1cnc2cccnn12 | enzyme activity | inhibitor |  |  | 23.5 nM | remaining activity | 95%
COc1ccc2c(c1)O[C@H](c1ccc(OC)c(OC)c1)C[C@@H]2NC(=O)C1(c2ccc3c(c2)OC(F)(F)O3)CC1 | cell-free assay |  | competition with immobilised ligand |  | 1 µM | remaining binding | 89%
Nc1ncnc2occ(-c3ccc(NC(=O)Nc4cc(C(F)(F)F)ccc4F)cc3)c12 | cell-free assay | inhibitor |  |  | 20 µM | remaining signal | 3.7%
O=C(Nc1cnn(-c2csc(C(=O)NC3COC3)c2)c1)Nc1ccccc1Cl | enzyme activity | inhibitor |  |  | 5 µM | remaining activity | 96%
COc1cc(-c2cc(-c3ccc(N4CCNCC4)cc3)cnc2C)cc(OC)c1OC | enzyme activity | inhibitor |  |  | 1 µM | inhibition | 2%
O=C(Nc1cnn(-c2csc(C(=O)NC3COC3)c2)c1)Nc1c(F)cccc1Cl | enzyme activity | inhibitor |  |  | 5 µM | remaining activity | 104%
Cc1cnn2ncc(-c3ccnc(N(C)C)n3)c2c1 | binding |  |  |  | 1 µM | remaining binding | 84%
